Experimental data published in ChEMBL document CHEMBL1131143, “Predictive models for GABAA/benzodiazepine receptor subtypes: studies of quantitative structure-activity relationships for imidazobenzodiazepines at five recombinant GABAA/benzodiazepine receptor subtypes [alphaxbeta3gamma2 (x = 1-3, 5, and 6)] via comparative molecular field analysis” (J Med Chem, 1998).

Each compound was assayed against GABA-A receptor; alpha-6/beta-3/gamma-2 (Homo sapiens, UniProt P18507+P28472+Q16445) (assay: Binding affinity against Gamma-aminobutyric acid A receptor alpha-6-beta-3-gamma-2).
Sequence of GABA-A receptor; alpha-6/beta-3/gamma-2 (Q16445 whole entry, one chain of several): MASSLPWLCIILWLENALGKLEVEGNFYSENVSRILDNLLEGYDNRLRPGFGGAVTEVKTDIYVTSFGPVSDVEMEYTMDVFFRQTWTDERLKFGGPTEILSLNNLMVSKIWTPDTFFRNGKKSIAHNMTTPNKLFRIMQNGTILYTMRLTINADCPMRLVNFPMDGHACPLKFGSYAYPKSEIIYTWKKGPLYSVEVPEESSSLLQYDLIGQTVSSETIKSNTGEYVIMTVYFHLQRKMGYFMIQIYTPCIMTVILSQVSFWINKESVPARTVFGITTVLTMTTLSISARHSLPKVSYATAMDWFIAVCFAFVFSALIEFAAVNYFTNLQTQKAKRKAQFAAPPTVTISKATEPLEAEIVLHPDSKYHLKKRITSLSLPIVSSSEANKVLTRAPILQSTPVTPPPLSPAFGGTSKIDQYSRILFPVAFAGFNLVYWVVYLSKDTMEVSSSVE
Type: protein-complex assay
How it was run: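 Cells scraped into PBS, spun at 3000g, resuspended in 10 mM KH₂PO₄/100 mM KCl pH 7.4. Nonspecific binding with 10⁻⁵ M diazepam; 1 h to equilibrium at 4 °C; filtration, ice-cold buffer wash, scintillation counting.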

Structure (SMILES)	Ki
CCOC(=O)c1ncn2c1[C@@H]1CCCN1C(=O)c1cc(Br)ccc1-2	46 nM
CCCCC(=O)c1ncn2c1CN(C)C(=O)c1cc(Cl)ccc1-2	2930 nM
C#Cc1ccc2c(c1)C(=O)N1CC[C@H]1c1c(-c3nc(CC)no3)ncn1-2	361 nM
C#Cc1ccc2c(c1)C(=O)N1CCC[C@H]1c1c(-c3nc(C(C)C)no3)ncn1-2	333 nM
COCc1ncn2c1CN(C)C(=O)c1cc(Cl)ccc1-2	> 300 nM
CCc1ncn2c1CN(C)C(=O)c1cc(Cl)ccc1-2	3650 nM

What follows are compounds tested against T1, GABA-A receptor; alpha-5/beta-3/gamma-2 (Homo sapiens, UniProt P18507+P28472+P31644) (assay: Binding affinity for Gamma-aminobutyric acid A receptor alpha-5-beta-3-gamma-2).
T1 sequence (P18507 whole entry): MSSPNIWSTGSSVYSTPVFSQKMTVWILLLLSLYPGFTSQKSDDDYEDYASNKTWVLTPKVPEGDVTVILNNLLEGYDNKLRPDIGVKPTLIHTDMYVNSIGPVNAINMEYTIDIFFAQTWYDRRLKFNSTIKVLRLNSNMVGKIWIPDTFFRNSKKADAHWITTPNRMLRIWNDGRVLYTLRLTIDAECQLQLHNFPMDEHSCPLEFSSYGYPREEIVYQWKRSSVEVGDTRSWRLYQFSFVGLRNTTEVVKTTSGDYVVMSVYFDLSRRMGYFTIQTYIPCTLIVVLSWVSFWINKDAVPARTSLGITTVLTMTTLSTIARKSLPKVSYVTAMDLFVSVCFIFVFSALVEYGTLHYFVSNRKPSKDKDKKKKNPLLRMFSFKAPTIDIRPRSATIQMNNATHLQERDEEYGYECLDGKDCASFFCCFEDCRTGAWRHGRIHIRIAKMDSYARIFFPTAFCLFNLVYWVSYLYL
T1 sequence (P28472 whole entry): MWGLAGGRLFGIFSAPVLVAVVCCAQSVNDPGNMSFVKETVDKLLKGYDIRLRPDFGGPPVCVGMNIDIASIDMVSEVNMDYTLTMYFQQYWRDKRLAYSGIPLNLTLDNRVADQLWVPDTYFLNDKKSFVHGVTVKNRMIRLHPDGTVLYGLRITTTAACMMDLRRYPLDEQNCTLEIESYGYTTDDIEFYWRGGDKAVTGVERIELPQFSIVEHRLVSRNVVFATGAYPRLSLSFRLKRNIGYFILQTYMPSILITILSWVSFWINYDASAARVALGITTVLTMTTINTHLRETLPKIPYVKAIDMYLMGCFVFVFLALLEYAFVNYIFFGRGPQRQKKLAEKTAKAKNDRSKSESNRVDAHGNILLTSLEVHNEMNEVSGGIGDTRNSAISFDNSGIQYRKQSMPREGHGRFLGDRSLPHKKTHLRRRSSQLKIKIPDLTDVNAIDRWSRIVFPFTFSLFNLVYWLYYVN
T1 sequence (P31644 whole entry): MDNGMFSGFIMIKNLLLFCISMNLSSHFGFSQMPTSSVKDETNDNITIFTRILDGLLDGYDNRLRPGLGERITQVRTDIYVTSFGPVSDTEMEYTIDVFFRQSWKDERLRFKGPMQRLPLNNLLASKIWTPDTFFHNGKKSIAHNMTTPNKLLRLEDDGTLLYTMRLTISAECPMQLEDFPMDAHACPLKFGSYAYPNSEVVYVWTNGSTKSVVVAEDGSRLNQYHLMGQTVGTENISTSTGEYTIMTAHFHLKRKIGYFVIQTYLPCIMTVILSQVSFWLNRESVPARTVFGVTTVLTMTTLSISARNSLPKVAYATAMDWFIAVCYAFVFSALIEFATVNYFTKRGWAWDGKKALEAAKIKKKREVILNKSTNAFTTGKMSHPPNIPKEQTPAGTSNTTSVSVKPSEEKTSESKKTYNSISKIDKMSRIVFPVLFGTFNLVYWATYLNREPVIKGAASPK
Type: protein-complex assay

Structure (SMILES)	Ki
CCOC(=O)c1ncn2c1[C@@H]1CCCN1C(=O)c1cc(Br)ccc1-2	1 nM
CCCCC(=O)c1ncn2c1CN(C)C(=O)c1cc(Cl)ccc1-2	166 nM
C#Cc1ccc2c(c1)C(=O)N1CC[C@H]1c1c(-c3nc(CC)no3)ncn1-2	12.7 nM
C#Cc1ccc2c(c1)C(=O)N1CCC[C@H]1c1c(-c3nc(C(C)C)no3)ncn1-2	4.8 nM
COCc1ncn2c1CN(C)C(=O)c1cc(Cl)ccc1-2	38.8 nM
CCc1ncn2c1CN(C)C(=O)c1cc(Cl)ccc1-2	182 nM

The compounds below were run against T2, GABA-A receptor; alpha-3/beta-3/gamma-2 (Homo sapiens, UniProt P18507+P28472+P34903) (assay: Binding affinity against alpha-3-beta-3-gamma-2 GABAA/BzR receptor subtype.).
T2 sequence (P18507 whole entry): T1 sequence (P18507 whole entry)
T2 sequence (P28472 whole entry): T1 sequence (P28472 whole entry)
T2 sequence (P34903 whole entry): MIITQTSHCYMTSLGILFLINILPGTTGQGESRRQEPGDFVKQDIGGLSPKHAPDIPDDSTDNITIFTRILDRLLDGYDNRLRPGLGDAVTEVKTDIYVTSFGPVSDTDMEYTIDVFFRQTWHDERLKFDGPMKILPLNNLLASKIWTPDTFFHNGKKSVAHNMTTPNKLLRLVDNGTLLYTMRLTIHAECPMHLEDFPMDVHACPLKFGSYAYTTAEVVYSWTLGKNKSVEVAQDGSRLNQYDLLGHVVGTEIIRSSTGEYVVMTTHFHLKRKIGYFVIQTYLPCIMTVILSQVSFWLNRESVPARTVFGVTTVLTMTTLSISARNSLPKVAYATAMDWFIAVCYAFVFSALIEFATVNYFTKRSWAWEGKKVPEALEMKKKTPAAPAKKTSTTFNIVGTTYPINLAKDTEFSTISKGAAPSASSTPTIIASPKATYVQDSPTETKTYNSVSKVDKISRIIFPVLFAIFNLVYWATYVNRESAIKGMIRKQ
Type: protein-complex assay

Structure (SMILES)	Ki
CCOC(=O)c1ncn2c1[C@@H]1CCCN1C(=O)c1cc(Br)ccc1-2	15 nM
CCCCC(=O)c1ncn2c1CN(C)C(=O)c1cc(Cl)ccc1-2	2740 nM
C#Cc1ccc2c(c1)C(=O)N1CC[C@H]1c1c(-c3nc(CC)no3)ncn1-2	184 nM
C#Cc1ccc2c(c1)C(=O)N1CCC[C@H]1c1c(-c3nc(C(C)C)no3)ncn1-2	97 nM
COCc1ncn2c1CN(C)C(=O)c1cc(Cl)ccc1-2	> 300 nM
CCc1ncn2c1CN(C)C(=O)c1cc(Cl)ccc1-2	1130 nM

These compounds were tested against T3, GABA-A receptor; alpha-2/beta-3/gamma-2 (Homo sapiens, UniProt P18507+P28472+P47869) (assay: Binding affinity tested against alpha-2-beta-3-gamma-2 GABAA/BzR receptor subtype.).
T3 sequence (P18507 whole entry): T1 sequence (P18507 whole entry)
T3 sequence (P28472 whole entry): T1 sequence (P28472 whole entry)
T3 sequence (P47869 whole entry): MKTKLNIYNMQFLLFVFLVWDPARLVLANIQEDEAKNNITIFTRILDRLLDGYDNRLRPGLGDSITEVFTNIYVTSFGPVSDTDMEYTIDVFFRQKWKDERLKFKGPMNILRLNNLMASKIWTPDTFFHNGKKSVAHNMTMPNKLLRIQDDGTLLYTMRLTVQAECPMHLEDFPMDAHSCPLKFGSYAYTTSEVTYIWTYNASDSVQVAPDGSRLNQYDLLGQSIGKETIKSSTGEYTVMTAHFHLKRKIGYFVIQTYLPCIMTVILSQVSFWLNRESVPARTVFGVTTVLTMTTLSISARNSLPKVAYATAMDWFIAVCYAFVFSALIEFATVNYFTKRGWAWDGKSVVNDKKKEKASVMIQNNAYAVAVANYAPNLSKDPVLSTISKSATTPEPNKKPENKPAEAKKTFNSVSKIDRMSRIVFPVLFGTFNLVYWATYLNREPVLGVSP
Type: protein-complex assay

Structure (SMILES)	Ki
CCOC(=O)c1ncn2c1[C@@H]1CCCN1C(=O)c1cc(Br)ccc1-2	29 nM
CCCCC(=O)c1ncn2c1CN(C)C(=O)c1cc(Cl)ccc1-2	2860 nM
C#Cc1ccc2c(c1)C(=O)N1CC[C@H]1c1c(-c3nc(CC)no3)ncn1-2	150 nM
C#Cc1ccc2c(c1)C(=O)N1CCC[C@H]1c1c(-c3nc(C(C)C)no3)ncn1-2	85 nM
COCc1ncn2c1CN(C)C(=O)c1cc(Cl)ccc1-2	> 300 nM
CCc1ncn2c1CN(C)C(=O)c1cc(Cl)ccc1-2	1530 nM

Each compound was assayed against GABA-A receptor; alpha-1/beta-3/gamma-2 (Homo sapiens) (UniProt P14867+P18507+P28472) (assay: It is the ratio of Ki value for alpha-1-beta-3-gamma-2 to that of alpha-5-beta-3-gamma-2).
Type: protein-complex assay

Structure (SMILES)	Ratio
CCOC(=O)c1ncn2c1[C@@H]1CCCN1C(=O)c1cc(Br)ccc1-2	49
CCCCC(=O)c1ncn2c1CN(C)C(=O)c1cc(Cl)ccc1-2	9.6
C#Cc1ccc2c(c1)C(=O)N1CC[C@H]1c1c(-c3nc(CC)no3)ncn1-2	17
C#Cc1ccc2c(c1)C(=O)N1CCC[C@H]1c1c(-c3nc(C(C)C)no3)ncn1-2	15
COCc1ncn2c1CN(C)C(=O)c1cc(Cl)ccc1-2	> 7.7
CCc1ncn2c1CN(C)C(=O)c1cc(Cl)ccc1-2	2.2

Each compound was assayed against T4, GABA-A receptor; alpha-1/beta-3/gamma-2 (Homo sapiens, UniProt P14867+P18507+P28472) (assay: Binding affinity against alpha-1-beta-3-gamma-2 GABAA/BzR receptor subtype.).
T4 sequence (P14867 whole entry): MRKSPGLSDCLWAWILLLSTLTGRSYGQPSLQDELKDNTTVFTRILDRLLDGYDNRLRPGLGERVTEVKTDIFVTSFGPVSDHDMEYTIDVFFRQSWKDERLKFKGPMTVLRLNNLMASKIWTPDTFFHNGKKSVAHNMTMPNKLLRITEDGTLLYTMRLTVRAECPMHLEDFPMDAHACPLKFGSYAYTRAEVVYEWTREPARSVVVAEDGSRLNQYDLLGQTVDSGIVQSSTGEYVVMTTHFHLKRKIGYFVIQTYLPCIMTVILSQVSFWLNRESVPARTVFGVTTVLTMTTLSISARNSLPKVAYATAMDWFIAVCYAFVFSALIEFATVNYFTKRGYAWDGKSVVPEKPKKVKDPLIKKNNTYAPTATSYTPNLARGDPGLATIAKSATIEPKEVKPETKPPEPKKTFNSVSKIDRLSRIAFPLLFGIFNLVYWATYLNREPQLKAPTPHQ
T4 sequence (P18507 whole entry): T1 sequence (P18507 whole entry)
T4 sequence (P28472 whole entry): T1 sequence (P28472 whole entry)
Type: protein-complex assay

Structure (SMILES)	Ki
CCOC(=O)c1ncn2c1[C@@H]1CCCN1C(=O)c1cc(Br)ccc1-2	49 nM
CCCCC(=O)c1ncn2c1CN(C)C(=O)c1cc(Cl)ccc1-2	1580 nM
C#Cc1ccc2c(c1)C(=O)N1CC[C@H]1c1c(-c3nc(CC)no3)ncn1-2	220 nM
C#Cc1ccc2c(c1)C(=O)N1CCC[C@H]1c1c(-c3nc(C(C)C)no3)ncn1-2	73 nM
COCc1ncn2c1CN(C)C(=O)c1cc(Cl)ccc1-2	> 300 nM
CCc1ncn2c1CN(C)C(=O)c1cc(Cl)ccc1-2	408 nM
